{"data": "Results from different studies", "target": "MAP/microtubule affinity-regulating kinase 4 (MARK4, Homo sapiens, UniProt Q96L34)", "Sequence (Q96L34 1-752, as in one of the studies)": "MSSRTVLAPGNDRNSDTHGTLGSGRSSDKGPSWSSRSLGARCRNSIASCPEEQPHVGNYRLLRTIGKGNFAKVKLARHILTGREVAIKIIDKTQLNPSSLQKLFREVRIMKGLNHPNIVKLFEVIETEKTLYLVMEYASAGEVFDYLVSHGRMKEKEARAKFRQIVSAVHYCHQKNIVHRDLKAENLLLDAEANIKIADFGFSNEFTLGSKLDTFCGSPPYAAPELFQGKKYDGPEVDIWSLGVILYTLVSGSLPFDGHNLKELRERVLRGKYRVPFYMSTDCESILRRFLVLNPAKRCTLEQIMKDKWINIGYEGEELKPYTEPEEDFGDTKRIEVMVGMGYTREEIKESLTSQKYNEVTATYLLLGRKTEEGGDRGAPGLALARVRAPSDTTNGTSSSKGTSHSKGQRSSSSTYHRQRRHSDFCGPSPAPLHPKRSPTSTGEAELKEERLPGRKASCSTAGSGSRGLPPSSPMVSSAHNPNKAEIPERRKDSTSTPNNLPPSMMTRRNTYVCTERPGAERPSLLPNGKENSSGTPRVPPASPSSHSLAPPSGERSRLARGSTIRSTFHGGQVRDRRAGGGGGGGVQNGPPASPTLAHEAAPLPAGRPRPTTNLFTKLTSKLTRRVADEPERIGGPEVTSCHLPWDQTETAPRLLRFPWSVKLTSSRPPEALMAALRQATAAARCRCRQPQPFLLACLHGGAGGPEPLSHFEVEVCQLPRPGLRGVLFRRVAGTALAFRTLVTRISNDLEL", "note": "Compare with care: the assays were run in different laboratories."}
{"Structure (SMILES)": "COc1ncccc1-c1cnn2ccc(N3CCN(C(=O)OC(C)C)CC3)nc12", "read-out": "binding", "method": "competition with immobilised ligand", "concentration": "1 µM", "quantity": "remaining binding", "value": "100%"}
{"Structure (SMILES)": "Cc1nn(C)cc1-c1nc2c(N3CCN(Cc4ccc(Cl)cc4)CC3)c(Cl)cnc2[nH]1", "read-out": "binding", "method": "competition with immobilised ligand", "concentration": "1 µM", "quantity": "remaining binding", "value": "29%"}
{"Structure (SMILES)": "CC(C)(C)c1cc(C=C(C#N)C#N)cc(Br)c1O", "read-out": "enzyme activity", "mode": "inhibitor", "concentration": "0.5 µM", "quantity": "remaining activity", "value": "103%"}
{"Structure (SMILES)": "Cn1cncc1[C@@](O)(COc1ccc(C#N)cc1-c1ccc(OC(F)(F)F)cc1)c1ccc(C#N)cc1", "read-out": "cell-free assay", "method": "competition with immobilised ligand", "concentration": "1 µM", "quantity": "remaining binding", "value": "100%"}
{"Structure (SMILES)": "Cn1cc(-c2cccc(N3CCc4c(sc5c4CC(C)(C)C5)C3=O)c2CO)cc(Nc2ccncn2)c1=O", "read-out": "enzyme activity", "mode": "inhibitor", "concentration": "1 µM", "quantity": "inhibition", "value": "3%"}
{"Structure (SMILES)": "Nc1ncc(-c2nc(N3CCOCC3)nc(N3CCOCC3)n2)c(C(F)F)n1", "read-out": "binding", "method": "competition with immobilised ligand", "concentration": "10 µM", "quantity": "remaining binding", "value": "90%"}
{"Structure (SMILES)": "Cn1cc(-c2cc(F)cc(N3CCn4c(cc5c4CCCC5)C3=O)c2CO)cc(Nc2ccc(N3CCN(C4COC4)CC3)cn2)c1=O", "read-out": "enzyme activity", "mode": "inhibitor", "concentration": "0.1 µM", "quantity": "inhibition", "value": "9%"}
{"Structure (SMILES)": "COc1cc(Nc2ncc(F)c(Nc3ccc4c(n3)NC(=O)C(C)(C)O4)n2)cc(OC)c1OC", "read-out": "binding", "method": "competition with immobilised ligand", "concentration": "10 µM", "quantity": "inhibition", "value": "99%"}
{"Structure (SMILES)": "O=c1[nH]c2ccccc2n1C1CCN(Cc2ccc(-c3[nH]c4cc5ncnc5cc4nc3-c3ccccc3)cc2)CC1", "read-out": "cell-free assay", "concentration": "0.5 µM", "quantity": "remaining signal", "value": "102%"}
